Screens (PubChem)
Htt clearance – mutant huntingtin protein clearance. HeLa Exon1htt(103Q)mCFP, aggregate imaging; zero = plate's median compound well. inhibition, % at 1.5 µM. 0.42% of 47,000 active. AID 853;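 active means inhibition of aggregate fluorescence above about 70%, also judged a hit by eye on the cell image, limit read from the data, passing the limit was not always enough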;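 further: cells exposed to compound for three days before fixation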
SK-BR-3 tox 24h – SK-BR-3 proliferation inhibitors. SK-BR-3 viability, CellTiter-Glo ATP luminescence, 24 h; active compounds read low. viability, % at 10 µM. 0.47% of 41,000 active. AID 847;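 active means viability at or below the median of all test compounds minus 3 SD, in both replicates if run twice, cut at about 45% in these data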;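 further: 100% = median untreated cell wells and 0% = median positive control drug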
Jurkat tox 60K – cytotoxic compounds reducing Jurkat cell viability; 1.2% of 56,000 active; inhibition, % at 4 µM; AID 463; Jurkat E6.1 viability, ATP luminescence, 48 h;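 active means inhibition above the mean inhibition of all tested compounds plus 3 SD, cut at about 28% in these data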
HER2 expr 66K – inhibitors of human Her2 kinase expression. P04626. SKBR-3 HER2 protein level, AlphaScreen, 18-24 h; active compounds read low. HER2 level % of control, % at 10 µM. 0.69% of 65,000 active. AID 645;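 active means HER2 level under 5% of the carrier-only control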;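 further: 100% = DMSO carrier and 0% = 500 nM PU-H71 HSP90 inhibitor; lower value means stronger loss of Her2 protein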
Target sequence (P04626 whole entry, looked up): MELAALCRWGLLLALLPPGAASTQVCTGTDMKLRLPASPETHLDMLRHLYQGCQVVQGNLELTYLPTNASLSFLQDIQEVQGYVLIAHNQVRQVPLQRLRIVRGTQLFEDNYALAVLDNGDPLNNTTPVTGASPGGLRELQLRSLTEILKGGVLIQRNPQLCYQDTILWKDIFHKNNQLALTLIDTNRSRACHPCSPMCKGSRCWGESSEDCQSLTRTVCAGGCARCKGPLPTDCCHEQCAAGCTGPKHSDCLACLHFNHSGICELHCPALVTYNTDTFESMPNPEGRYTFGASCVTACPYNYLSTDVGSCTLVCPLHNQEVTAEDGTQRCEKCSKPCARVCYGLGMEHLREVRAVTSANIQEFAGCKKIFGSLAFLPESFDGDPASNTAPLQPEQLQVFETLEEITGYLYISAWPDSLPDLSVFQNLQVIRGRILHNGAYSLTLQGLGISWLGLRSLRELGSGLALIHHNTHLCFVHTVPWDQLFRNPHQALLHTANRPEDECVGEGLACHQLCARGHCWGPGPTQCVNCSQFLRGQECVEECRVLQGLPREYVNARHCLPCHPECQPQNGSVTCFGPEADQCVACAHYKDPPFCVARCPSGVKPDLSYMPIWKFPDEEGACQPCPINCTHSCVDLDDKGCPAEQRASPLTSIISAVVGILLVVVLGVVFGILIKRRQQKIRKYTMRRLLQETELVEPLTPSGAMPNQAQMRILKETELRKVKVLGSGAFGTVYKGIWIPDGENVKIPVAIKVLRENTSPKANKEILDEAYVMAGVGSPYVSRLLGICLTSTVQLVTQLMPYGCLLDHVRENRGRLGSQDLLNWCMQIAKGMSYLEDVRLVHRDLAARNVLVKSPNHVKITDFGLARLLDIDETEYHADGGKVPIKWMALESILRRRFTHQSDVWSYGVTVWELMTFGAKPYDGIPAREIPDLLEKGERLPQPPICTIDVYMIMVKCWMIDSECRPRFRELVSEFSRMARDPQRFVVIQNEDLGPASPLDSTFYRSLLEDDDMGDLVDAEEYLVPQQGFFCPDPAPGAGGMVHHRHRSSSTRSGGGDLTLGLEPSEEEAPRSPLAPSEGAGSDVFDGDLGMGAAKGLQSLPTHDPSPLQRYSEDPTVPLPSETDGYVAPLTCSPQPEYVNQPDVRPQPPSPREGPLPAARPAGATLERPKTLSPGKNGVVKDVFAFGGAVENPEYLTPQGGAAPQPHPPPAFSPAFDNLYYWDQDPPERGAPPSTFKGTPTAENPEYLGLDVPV
HEK293 NFkB inh – lowers PMA/ionomycin-induced NF-kB signal in HEK293 cells | HEK-293 NF-kB luciferase reporter, luminescence | inhibition, % at 3 µM | 0.21% of 62,000 active;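 active means inhibition above the mean of all tested compounds plus 3 SD, cut at about 40% in these data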;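 further: 0% = stimulated DMSO wells and 100% = 10 µM reference inhibitor 5653914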
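Material: HEK-293 cells with stable firefly luciferase reporter driven by four HIV NF-kB elements / Also added: PMA plus ionomycin mix as NF-kB-activating stimulus / Compound dosing: 3 µM once, 0.30% DMSO / Times: 1 h pretreatment, 16 h stimulation, 37 °C / Signal: luminescence / Evaluation: per-plate % inhibition versus controls / Benchmarks: DMSO and 10 µM reference inhibitor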
* = called active by the depositor; ? = inconclusive; / = no result given. An excerpt weighted towards active compounds, which were near 1.9% of everything screened.

SMILES | Htt clearance | SK-BR-3 tox 24h | Jurkat tox 60K | HER2 expr 66K | HEK293 NFkB inh
Cc1ccc(-c2noc(C3CCCN(C(=O)c4ccc(F)cc4F)C3)n2)cc1 (configuration not stated) | / | 42* | 6 | 48 | 14
CC(NS(=O)(=O)c1ccc(Cl)cc1)C(c1cccs1)N1CCN(C)CC1 (configuration not stated) | 77* | / | / | 120 | 22
O=C(O)c1cc2c(s1)-c1ccccc1OC2 | / | 93 | / | 88 | 14
CCCCCC1CC(CC#CCN2CCOCC2)C(=O)O1 (configuration not stated) | / | 90 | / | 81 | /
c1ccc(C(Cc2nc(-c3ccncc3)no2)c2ccccc2)cc1 | 11 | 95 | 58* | 44 | 22
Cc1cc(C)nc(-n2nc(C)c(Sc3ccc(F)cc3)c2N)n1 | 8 | 76 | 5 | 65 | -6
Cc1ccc(C(c2sc3nc(C)nn3c2O)N2CCN(CCO)CC2)cc1 (configuration not stated) | / | / | 2 | 71 | 6
N#Cc1c(NCc2ccccc2)ccnc1NCc1cccnc1 | / | 77 | 69* | 110 | 11
CCOc1ccc(C2=Nn3c(nnc3-c3ccc(OC)cc3)SC2)cc1 | ? | 76 | 62* | 7 | 23
CCOC(=O)c1ccc(N=c2sc(C(=O)OC)cc(=O)n2Cc2ccco2)cc1 | / | / | 8 | 2.9* | 12
CCCC1C2CN(C(C)C)CC=C2C(C#N)=C(N)C1(C#N)C#N (configuration not stated) | -18 | / | -2 | 144 | 7
Cc1cccc(-n2nc3c(c2NC(=O)c2ccc(Br)o2)CSC3)c1 | -20 | / | / | 101 | 20
CC(=O)c1ccc(Oc2ncnc3sccc23)c(CN2CCOCC2)c1 | / | / | 1 | 98 | 12
Cc1ccc(S(=O)(=O)NCc2ccncc2)cc1 | 25 | / | 76* | 125 | 18
O=C(CSc1nnc(-c2cccs2)n1-c1ccccc1)NCc1ccc2c(c1)OCO2 | 73* | 73 | -5 | 106 | 11
CC1(C)Cc2ccccc2-c2nc3ccccc3c(=O)n21 | -33 | / | -5 | 95 | 19
O=C(O)c1ccccc1C(=O)N1CCN(c2cccc(Cl)c2)CC1 | 3 | 102 | -11 | 106 | 2
C(=C\c1ccccc1)/CSc1nnc(-c2ccccn2)n1Cc1ccco1 | -204 | / | 86* | 53 | 25
COC(=O)Nc1ccc(S(=O)(=O)N(CCO)CC(F)(F)C(F)F)cc1 | -20 | 63 | -6 | -19* | 4
CC(=O)Nc1nc2n(n1)C(c1ccccc1)C=C(c1ccccc1)N2 (configuration not stated) | 16 | 104 | 3 | 106 | 9
N#Cc1c(-c2ccco2)cc(-c2cccnc2)nc1N | -9 | 120 | 0 | 37 | 9
CCOc1ccc(OCC)c(-c2c(=O)n(OCc3ccccc3Br)c3ccccc3[n+]2[O-])c1 | -5 | / | / | / | /
CCOc1ccc2nc(NC(=O)c3ccoc3C)sc2c1 | / | 75 | 42* | 92 | -42
CCOc1ccc(S(=O)(=O)NCc2ccncc2)cc1 | 13 | / | / | / | /
Cc1ccc(C)c(-n2nnnc2Sc2nnnn2-c2ccccc2)c1 | 17 | / | 30* | -11* | 16
SMILES | Htt clearance | SK-BR-3 tox 24h | Jurkat tox 60K | HER2 expr 66K | HEK293 NFkB inh
Cc1cc(-c2nnc3n2N=C(c2ccc(-c4ccccc4)cc2)CS3)n[nH]1 | / | 57 | -1 | -21* | 6
C=C(C)COc1ccc(-c2[nH]ncc2Oc2cccc(OC)c2)c(O)c1 | 8 | 87 | -9 | 52 | 4
Cc1cc2oc3c(c(=O)c2cc1C)C(c1cccc(Br)c1)N(Cc1ccco1)C3=O (configuration not stated) | -157 | 42* | 6 | 26 | 18
Cn1c(Cl)cnc1C1CC(=O)c2cc(Cl)ccc2O1 (configuration not stated) | -14 | 69 | / | -15* | /
Clc1ccc(COn2nnc3ccccc32)c(Cl)c1 | -22 | 93 | 6 | 106 | 45*
CCCc1nnc(NC(=O)CCC(=O)Nc2ccc(F)cc2)s1 | / | 85 | -4 | 86 | 12
Cc1ccc(CNC(=O)CSc2nc3ccccc3c3nc(C)nn23)cc1 | 14 | / | / | / | /
CCCc1ccc(-c2ccc(F)c(N)c2)nc1 | / | / | 60* | 77 | 4
O=C(COn1nnc2ccc(Cl)cc21)NCc1ccccc1 | / | / | -4 | 99 | 12
